Reference: ChEMBL document CHEMBL1151261, “Antineoplastic agents. 509: synthesis of fluorcombstatin phosphate and related 3-halostilbenes(1)” (J Nat Prod, 2005)
Converted amounts (≈) assume the structure as drawn. The source made the active and inactive calls. No cut-off for these calls is given here.

Tests used:
KM-20L2 = assay: Cytotoxicity against human KM20L2 cells after 48 hrs by sulforhodamine B assay; assay type: functional; conditions: KM-20L2, 48 h
Outline: (§1)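 Human tumor lines exposed to compound for 48 h, then fixed with trichloroacetic acid and stained with sulforhodamine B (NCI standard protocol); optical density read on a microplate reader. GI50 is the concentration giving a 50% reduction in net protein increase, calculated from optical density data.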

DU-145 = assay: Cytotoxicity against human DU145 cells after 48 hrs by sulforhodamine B assay; assay type: functional; conditions: DU-145, 48 h; outline: as §1
Cryptococcus neoformans [1] = assay: Antimicrobial activity against Cryptococcus neoformans ATCC 90112 at 64 ug/mL after 72 hrs by broth microdilution assay; assay type: functional, organism-based
Outline: (§2)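 Yeast NCCLS broth microdilution (M27-A). Inoculum 0.5 to 2.5×10^3 CFU/mL; 2-fold dilutions in 0.165 M MOPS-buffered RPMI 1640, pH 7.0; compound from DMSO, DMSO-only turbidity control; 35 °C without agitation; read at 72 h (Cryptococcus). MIC = lowest concentration giving no visible growth.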

Candida albicans = assay: Antimicrobial activity against Candida albicans ATCC 90028 at 64 ug/mL after 48 hrs by broth microdilution assay; assay type: functional, organism-based
Outline: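 Yeast NCCLS broth microdilution (M27-A). Inoculum 0.5 to 2.5×10^3 CFU/mL; 2-fold dilutions in 0.165 M MOPS-buffered RPMI 1640, pH 7.0; compound from DMSO, DMSO-only turbidity control; 35 °C without agitation; read at 48 h (Candida). MIC = lowest concentration giving no visible growth.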

Staphylococcus aureus [2] = assay: Antimicrobial activity against Staphylococcus aureus ATCC 29213 at 64 ug/mL after 24 hrs by broth microdilution assay; assay type: functional, organism-based
Outline: (§3)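 NCCLS bacterial broth microdilution (M7-A5). Overnight colonies diluted to about 5×10^5 CFU/mL final; 2-fold compound dilutions (DMSO stock) in cation-adjusted Mueller Hinton II broth; DMSO turbidity control; 35 °C without agitation, 24 h. MIC = lowest concentration with optically clear wells.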

Streptococcus pneumoniae [3] = assay: Antimicrobial activity against Streptococcus pneumoniae ATCC 6303 at 64 ug/mL after 24 hrs by broth microdilution assay; assay type: functional, organism-based
Outline: (§4)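 Streptococcus tested by NCCLS broth microdilution in cation-adjusted MHII broth with 3% lysed horse blood. Final inoculum about 5×10^5 CFU/mL; 2-fold compound dilutions from DMSO; DMSO turbidity control; 35 °C without agitation, 24 h. MIC = lowest concentration with no visible growth.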

Enterococcus faecalis = assay: Antimicrobial activity against Enterococcus faecalis ATCC 29212 at 64 ug/mL after 24 hrs by broth microdilution assay; assay type: functional, organism-based; outline: as §3
Micrococcus luteus [4] = assay: Antimicrobial activity against Micrococcus luteus Presque Isle 456 at 64 ug/mL after 24 hrs by broth microdilution assay; assay type: functional, organism-based; outline: as §3
Escherichia coli = assay: Antimicrobial activity against Escherichia coli ATCC 25922 at 64 ug/mL after 24 hrs by broth microdilution assay; assay type: functional, organism-based; outline: as §3
Enterobacter cloacae = assay: Antimicrobial activity against Enterobacter cloacae ATCC 13047 at 64 ug/mL after 24 hrs by broth microdilution assay; assay type: functional, organism-based; outline: as §3
[5] = test system: Stenotrophomonas maltophilia; assay: Antimicrobial activity against Stenotrophomonas maltophilia ATCC 13637 at 64 ug/mL after 24 hrs by broth microdilution assay; assay type: functional, organism-based; outline: as §3
NCI-H460 = assay: Cytotoxicity against human NCI-H460 cells after 48 hrs by sulforhodamine B assay; assay type: functional; conditions: NCI-H460, 48 h; outline: as §1
Neisseria gonorrhoeae [6] = assay: Antimicrobial activity against Neisseria gonorrhoeae ATCC 49226 at 64 ug/mL after 24 hrs by broth microdilution assay; assay type: functional, organism-based
Outline: (§5)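 Neisseria tested by NCCLS broth microdilution in gonococcal typing broth. Final inoculum about 5×10^5 CFU/mL; 2-fold compound dilutions from DMSO; DMSO turbidity control; 37 °C with 5% CO₂ without agitation, 24 h. MIC = lowest concentration with no visible growth.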

BXPC-3 = assay: Cytotoxicity against human BxPC3 cells after 48 hrs by sulforhodamine B assay; assay type: functional; conditions: BXPC-3, 48 h; outline: as §1
MCF7 = assay: Cytotoxicity against human MCF7 cells after 48 hrs by sulforhodamine B assay; assay type: functional; conditions: MCF7, 48 h; outline: as §1
SF-268 = assay: Cytotoxicity against human SF268 cells after 48 hrs by sulforhodamine B assay; assay type: functional; conditions: SF-268, 48 h; outline: as §1
P388 = assay: Cytotoxicity against mouse P388 cells after 48 hrs by Coulter particle counting; conditions: P388, 48 h, read-out: ED50 (the source's name)
Cryptococcus neoformans [7] = assay: Antimicrobial activity against Cryptococcus neoformans ATCC 90112 after 72 hrs by broth microdilution assay; assay type: functional; conditions: ATCC 90112, 72 h; outline: as §2
Staphylococcus aureus [8] = assay: Antimicrobial activity against Staphylococcus aureus ATCC 29213 after 24 hrs by broth microdilution assay; assay type: functional; conditions: ATCC 29213, 24 h; outline: as §3
Streptococcus pneumoniae [9] = assay: Antimicrobial activity against Streptococcus pneumoniae ATCC 6303 after 24 hrs by broth microdilution assay; assay type: functional; conditions: ATCC 6303, 24 h; outline: as §4
Micrococcus luteus [10] = assay: Antimicrobial activity against Micrococcus luteus Presque Isle 456 after 24 hrs by broth microdilution assay; assay type: functional; outline: as §3
Neisseria gonorrhoeae [11] = assay: Antimicrobial activity against Neisseria gonorrhoeae ATCC 49226 after 24 hrs by broth microdilution assay; assay type: functional; conditions: ATCC 49226, 24 h; outline: as §5
[12] = Inhibition of tubulin polymerization
Outline: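 Turbidimetry at 350 nm. Compound at varying concentrations preincubated with 10 μM (1.0 mg/mL) purified tubulin, chilled on ice, then 0.4 mM GTP added and polymerization followed at 30 °C. Extent of polymerization at 20 min measured.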

[13] = Displacement of [3H]colchicine from tubulin
Outline: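 [3H]colchicine binding with 1.0 μM tubulin, 5.0 μM [3H]colchicine and inhibitor at 1.0 μM.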

HUVEC [14] = assay: Induction of microtubule damage in HUVEC at 1 uM after 30 mins; assay type: functional, cell-based; conditions: Homo sapiens
Outline: (§6)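 Primary HUVECs from umbilical cords grown in M199 with 20% human serum, CD31-authenticated. About 3×10^4 cells on gelatin-coated coverslips, 24 h at 37 °C, then compound from DMSO for 30 min to 4 h, in duplicate. Cells methanol-fixed, stained with anti-α-tubulin and TRITC secondary plus Hoechst, imaged by confocal microscopy and scored for microtubule damage.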

HUVEC [15] = assay: Induction of microtubule damage in HUVEC at 1 uM after 1 hr; assay type: functional, cell-based; conditions: Homo sapiens; outline: as §6
HUVEC [16] = assay: Induction of microtubule damage in HUVEC at 1 uM after 2 hrs; assay type: functional, cell-based; conditions: Homo sapiens; outline: as §6
HUVEC [17] = assay: Induction of microtubule damage in HUVEC at 1 uM after 4 hrs; assay type: functional, cell-based; conditions: Homo sapiens; outline: as §6
HUVEC [18] = assay: Induction of microtubule depolymerization in HUVEC at 10 uM after 30 mins; assay type: functional, cell-based; conditions: Homo sapiens; outline: as §6
HUVEC [19] = assay: Induction of microtubule depolymerization in HUVEC at 10 uM after 1 hr; assay type: functional, cell-based; conditions: Homo sapiens; outline: as §6
HUVEC [20] = assay: Induction of microtubule depolymerization in HUVEC at 10 uM after 2 hrs; assay type: functional, cell-based; conditions: Homo sapiens; outline: as §6
HUVEC [21] = assay: Induction of microtubule depolymerization in HUVEC at 10 uM after 4 hrs; assay type: functional, cell-based; conditions: Homo sapiens; outline: as §6
[22] = Cytotoxicity against HUVEC; assay type: cell-based; conditions: human, HUVEC cells; read-out: ED50 (the source's name)
Outline: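 Commercial HUVECs grown in EGM-2 medium. Growth measured by the sulforhodamine B assay: 48 h exposure, TCA fixation, SRB stain, optical density read. ED50 = concentration giving 50% inhibition, taken from plotted data.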

HUVEC [23] = assay: Reduction of cord length in HUVEC at 0.01 ug/mL; assay type: functional, cell-based; conditions: Homo sapiens
Outline: (§7)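 Matrigel cord formation (NCI DTP protocol). Commercial HUVECs in EGM-2; Matrigel polymerized 15 min at RT then 30 min at 37 °C; 100 μL of 2×10^5 cells/mL plus compound solution; 24 h incubation. Imaged by inverted microscope; cord length and junction number compared with untreated controls.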

HUVEC [24] = assay: Reduction of cord length in HUVEC at 0.001 ug/mL; assay type: functional, cell-based; conditions: Homo sapiens; outline: as §7
HUVEC [25] = assay: Reduction of junction numbers in HUVEC at 0.01 ug/mL; assay type: functional, cell-based; conditions: Homo sapiens; outline: as §7
HUVEC [26] = assay: Reduction of junction numbers in HUVEC at 0.001 ug/mL; assay type: functional, cell-based; conditions: Homo sapiens; outline: as §7
HUVEC [27] = assay: Induction of microtubule depolymerization in HUVEC at 1 uM after 2 hrs; assay type: functional, cell-based; conditions: Homo sapiens
Outline: (§8)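 Primary HUVECs from umbilical cords, grown in M199 with 20% human serum, were seeded (~3×10^4) on gelatin-coated coverslips and grown 24 h at 37 °C. Compound in DMSO was added (final 1, 10 or 100 μM), with duplicate plates. Cells were fixed in ice-cold methanol and immunostained for α-tubulin (TRITC secondary) and with Hoechst. Microtubule disruption was scored by confocal microscopy.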

HUVEC [28] = assay: Induction of microtubule depolymerization in HUVEC at 1 uM after 4 hrs; assay type: functional, cell-based; conditions: Homo sapiens; outline: as §8

Row | Structure (SMILES) | GI50 (KM-20L2) | GI50 (DU-145) | Activity (Candida albicans) | Activity (Staphylococcus aureus [2]) | Activity (Enterococcus faecalis) | Activity (Escherichia coli) | Activity (Enterobacter cloacae) | Activity [5] | GI50 (NCI-H460) | GI50 (BXPC-3) | GI50 (MCF7) | GI50 (SF-268) | EC50 (P388) | MIC (Cryptococcus neoformans [7]) | MIC (Streptococcus pneumoniae [9]) | MIC (Micrococcus luteus [10]) | MIC (Neisseria gonorrhoeae [11]) | IC50 [12] | Activity [13] | Activity (HUVEC [14]) | other results
1 | COc1ccc(/C=C/c2cc(Br)c(OC)c(OC)c2)cc1O | 1.2 µg/mL (≈ 3.29 µM) | 0.13 µg/mL (≈ 0.356 µM) | inactive | inactive | inactive | inactive | inactive | inactive | 0.15 µg/mL (≈ 0.411 µM) | 1.6 µg/mL (≈ 4.38 µM) | 0.14 µg/mL (≈ 0.383 µM) | 0.18 µg/mL (≈ 0.493 µM) | 0.0174 µg/mL (≈ 0.0476 µM) | – | – | – | – | – | – | – | Activity (Cryptococcus neoformans [1]): inactive; Activity (Streptococcus pneumoniae [3]): inactive; Activity (Micrococcus luteus [4]): inactive; Activity (Neisseria gonorrhoeae [6]): inactive
2 | COc1ccc(/C=C/c2cc(F)c(OC)c(OC)c2)cc1O | 0.53 µg/mL (≈ 1.74 µM) | 0.18 µg/mL (≈ 0.591 µM) | inactive | – | inactive | inactive | inactive | inactive | 0.18 µg/mL (≈ 0.591 µM) | 2.2 µg/mL (≈ 7.23 µM) | 0.051 µg/mL (≈ 0.168 µM) | 0.35 µg/mL (≈ 1.15 µM) | 0.253 µg/mL (≈ 0.831 µM) | 64 µg/mL (≈ 210 µM) | 64 µg/mL (≈ 210 µM) | 16 µg/mL (≈ 52.6 µM) | 8 µg/mL (≈ 26.3 µM) | – | – | – | MIC (Staphylococcus aureus [8]): 32 µg/mL (≈ 105 µM)
3 | COc1ccc(/C=C\c2cc(F)c(OC)c(OC)c2)cc1O [FLUORCOMBSTATIN] | > 1 µg/mL | 0.0019 µg/mL (≈ 0.00624 µM) | inactive | inactive | inactive | inactive | inactive | inactive | < 0.0032 µg/mL | 0.745 µg/mL (≈ 2.45 µM) | < 0.0027 µg/mL | < 0.0016 µg/mL | < 0.002 µg/mL | 64 µg/mL (≈ 210 µM) | 64 µg/mL (≈ 210 µM) | 32 µg/mL (≈ 105 µM) | 32 µg/mL (≈ 105 µM) | 1500 nM | 75% | Active | Activity (HUVEC [15]): Active; Activity (HUVEC [16]): Active; Activity (HUVEC [17]): Active; Activity (HUVEC [18]): Active; Activity (HUVEC [19]): Active; Activity (HUVEC [20]): Active; Activity (HUVEC [21]): Active; CC50 [22]: 0.00025 µg/mL (≈ 0.000822 µM); Activity (HUVEC [23]): Active; Activity (HUVEC [24]): Active; Activity (HUVEC [25]): Active; Activity (HUVEC [26]): Active
4 | COc1ccc(/C=C\c2cc(Cl)c(OC)c(OC)c2)cc1O | 0.27 µg/mL (≈ 0.842 µM) | 0.00025 µg/mL (≈ 0.000779 µM) | inactive | inactive | inactive | inactive | inactive | inactive | 0.00026 µg/mL (≈ 0.000811 µM) | 0.32 µg/mL (≈ 0.998 µM) | 0.0026 µg/mL (≈ 0.00811 µM) | < 0.0009 µg/mL | 0.0024 µg/mL (≈ 0.00748 µM) | 64 µg/mL (≈ 200 µM) | 32 µg/mL (≈ 99.8 µM) | 32 µg/mL (≈ 99.8 µM) | 16 µg/mL (≈ 49.9 µM) | 1600 nM | 85% | Active | Activity (HUVEC [15]): Active; Activity (HUVEC [18]): Active; Activity (HUVEC [19]): Active; Activity (HUVEC [20]): Active; Activity (HUVEC [21]): Active; Activity (HUVEC [27]): Active; Activity (HUVEC [28]): Active
